Reference: ChEMBL document CHEMBL5252539, “In vitro biological evaluation of new antimycobacterial salicylanilide-tuftsin conjugates” (Eur J Med Chem, 2017)
In brackets after ≈: the same amount, converted by molar mass. Activity calls are given as the source filed them. The calls are words filed in the database; no cut-off is given here.

Columns and labels:
[1] = tested on: Mycobacterium tuberculosis; test: Antimycobacterial activity against Mycobacterium tuberculosis H37Rv ATCC 27294 assessed as reduction in bacterial growth after 28 days by serial dilution method; assay type: functional; conditions: H37Rv ATCC 27294, 672 h, time 28 day
How it was run: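 Broth MIC in Sula semisynthetic medium, pH 6.5; 4-week incubation, with 21-day values […] where indicated. Drug-free inoculated bacteria served as growth control. MIC also expressed as drug content (µg/mL) = MIC (µM) × average SAL molar mass × number of SAL per conjugate / 1000.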

[2] = tested on: Mycobacteroides abscessus; test: Antimycobacterial activity against Mycobacterium abscessus ATCC 19977 assessed as reduction in bacterial growth after 7 days by serial dilution method; assay type: functional; conditions: ATCC 19977, 168 h, time 7 day
How it was run: (§1)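 MIC determined in Sula semisynthetic medium, pH 6.5, 1 week incubation. Growth inhibition confirmed by plating on Löwenstein-Jensen solid medium and counting CFU. Bacteria inoculated without drug served as growth control.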

[3] = tested on: MONO-MAC-6; test: Cytostatic activity against human MONO-MAC-6 cells assessed as reduction in cell viability incubated for 24 hrs by MTT assay; assay type: functional, cell-based; conditions: MONO-MAC-6, 24 h
How it was run: (§2)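 MTT viability assay after 24 h exposure of MonoMac6 human monocytic cells or HepG2 human hepatocellular carcinoma cells. Top concentration 200 μM. IC50 taken from dose-response curves as the concentration reducing viability to 50% of maximal.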

[4] = tested on: HepG2; test: Cytostatic activity against human HepG2 cells assessed as reduction in cell viability incubated for 24 hrs by MTT assay; assay type: functional, cell-based; conditions: HepG2, 24 h; how it was run: as §2
[5] = Selectivity index, ratio of IC50 for cytostatic activity against human MONO-MAC-6 cells to MIC for antimycobacterial activity against Mycobacterium tuberculosis H37Rv ATCC 27294; assay type: toxicity, cell-based; conditions: read-out: Selectivity Index
How it was run: (§3)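 MTT assay on MonoMac6 or HepG2 cells after 24 h exposure, top concentration 200 µM. SI = IC50 (µM)/MIC (µM) against H37Rv from the 4-week Sula medium assay.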

[6] = Selectivity index, ratio of IC50 for cytostatic activity against human HepG2 cells to MIC for antimycobacterial activity against Mycobacterium tuberculosis H37Rv ATCC 27294; assay type: toxicity, cell-based; conditions: read-out: Selectivity Index; how it was run: as §3
[7] = tested on: Mycobacterium tuberculosis; test: Antimycobacterial activity against Mycobacterium tuberculosis H37Rv ATCC 27294 assessed as reduction in colony forming unit after 28 days by serial dilution method; assay type: functional, organism-based; conditions: time 28.0 day
How it was run: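 After the 4-week MIC incubation in Sula semisynthetic medium (pH 6.5), growth inhibition confirmed by plating on Löwenstein-Jensen solid medium and counting colony forming units.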

[8] = tested on: Mycobacteroides abscessus; test: Antimycobacterial activity against Mycobacterium abscessus ATCC 19977 assessed as reduction in colony forming unit after 7 days by serial dilution method; assay type: functional, organism-based; conditions: time 7.0 day; how it was run: as §1

SMILES | MIC [1] [µM] | MIC [2] [µM] | IC50 [3] [µM] | IC50 [4] [µM] | selectivity ratio [5] | selectivity ratio [6] | Activity [7] | Activity [8]
O=C(Nc1ccc(C(F)(F)F)cc1)c1cc(Cl)ccc1O | 1.6 (≈ 0.505 µg/mL) | 3.2 (≈ 1.01 µg/mL) | 2.2 | 5.8 |  |  |  | 
CCCCCCCCCC(=O)O [DECANOIC ACID] |  |  | > 200 |  |  |  |  | 
C/C(=N\OCC(=O)NCC(=O)N[C@@H](Cc1ccccc1)C(=O)N[C@@H](CC(C)C)C(=O)NCC(=O)N[C@H](C(=O)N[C@@H](CCCCN)C(=O)N1CCC[C@H]1C(=O)N[C@@H](CCCNC(=N)N)C(=O)O)[C@@H](C)O)c1ccc(NC(=O)c2cc(Br)ccc2O)cc1 [listing 1 of 2 here] | 31.6 (≈ 40 µg/mL) | 158 (≈ 200 µg/mL) |  |  |  |  |  | 
O=C(Nc1ccc(Cl)c(Cl)c1)c1cc(Cl)ccc1O | 1.6 (≈ 0.507 µg/mL) | 3.2 (≈ 1.01 µg/mL) | 3.8 | 2.4 | 2.4 | 1.5 |  | 
O=Cc1ccc(O)c(C(=O)Nc2ccc(C(F)(F)F)cc2)c1 | 25.9 (≈ 8.01 µg/mL) | 129 (≈ 40 µg/mL) | 21.5 | 17.6 | 0.8 | 0.7 | Active | Active
C/C(=N\OCC(=O)NCC(=O)N[C@@H](Cc1ccccc1)C(=O)N[C@@H](CC(C)C)C(=O)NCC(=O)N[C@H](C(=O)N[C@@H](CCCCN)C(=O)N1CCC[C@H]1C(=O)N1CCC[C@H]1C(=O)N[C@@H](CCCNC(=N)N)C(=O)O)[C@@H](C)O)c1ccc(NC(=O)c2cc(Br)ccc2O)cc1 [listing 1 of 2 here] | 29.4 (≈ 40 µg/mL) | 147 (≈ 200 µg/mL) |  |  |  |  |  | 
O=C(Nc1ccc(C(F)(F)F)cc1)c1cc(Br)ccc1O | 1.4 (≈ 0.504 µg/mL) | 13.9 (≈ 5.01 µg/mL) | 2 | 5.5 | 1.4 | 3.9 |  | 
C/C(=N\OCC(=O)NCC(=O)N[C@@H](Cc1ccccc1)C(=O)N[C@@H](CC(C)C)C(=O)NCC(=O)N[C@H](C(=O)N[C@@H](CCCCN)C(=O)N1CCC[C@H]1C(=O)N[C@@H](CCCNC(=N)N)C(=O)O)[C@@H](C)O)c1ccc(NC(=O)c2cc(Br)ccc2O)cc1 [listing 2 of 2 here] |  |  | > 200 | 113 | > 6.3 | 3.6 |  | 
CC(=O)c1ccc(NC(=O)c2cc(Cl)ccc2O)cc1 | 8.6 (≈ 2.49 µg/mL) | 34.5 (≈ 10 µg/mL) | 16.1 | 7.9 | 1.9 | 0.9 | Active | Active
NNC(=O)c1ccncc1 [ISONIAZID] | 1.17 (≈ 0.16 µg/mL) | 292 (≈ 40 µg/mL) |  |  |  |  | Active | Active
C/C(=N\OCC(=O)N[C@H](C(=O)N[C@@H](CCCCN)C(=O)N1CCC[C@H]1C(=O)N1CCC[C@H]1C(=O)N[C@@H](CCCNC(=N)N)C(=O)O)[C@@H](C)O)c1ccc(NC(=O)c2cc(Br)ccc2O)cc1 | 20.3 (≈ 20 µg/mL) | 203 (≈ 200 µg/mL) |  |  |  |  |  | 
C/C(=N\OCC(=O)NCC(=O)N[C@@H](Cc1ccccc1)C(=O)N[C@@H](CC(C)C)C(=O)NCC(=O)N[C@H](C(=O)N[C@@H](CCCCN)C(=O)N1CCC[C@H]1C(=O)N1CCC[C@H]1C(=O)N[C@@H](CCCNC(=N)N)C(=O)O)[C@@H](C)O)c1ccc(NC(=O)c2cc(Br)ccc2O)cc1 [listing 2 of 2 here] |  |  | > 200 | 156 | > 6.8 | 5.3 |  | 
CCCCCCCCCCCCCCCC(=O)O [PALMITIC ACID] |  |  | 178 |  |  |  |  | 
C/C(=N\OCC(=O)NCC(=O)N[C@@H](Cc1ccccc1)C(=O)N[C@@H](CC(C)C)C(=O)NCC(=O)N[C@H](C(=O)N[C@@H](CCCCN)C(=O)N1CCC[C@H]1C(=O)N[C@@H](CCCCN)C(=O)NCC(=O)N[C@H](C(=O)N[C@@H](CCCCN)C(=O)N1CCC[C@H]1C(=O)N[C@@H](CCCCN)C(=O)NCC(=O)N[C@H](C(=O)N[C@@H](CCCCN)C(=O)N1CCC[C@H]1C(=O)N[C@@H](CCCCN)C(=O)NCC(=O)N[C@H](C(=O)N[C@@H](CCCCN)C(=O)N1CCC[C@H]1C(=O)N[C@@H](CCCCN)C(=O)NCC(N)=O)[C@@H](C)O)[C@@H](C)O)[C@@H](C)O)[C@@H](C)O)c1ccc(NC(=O)c2cc(Br)ccc2O)cc1 | 142 (≈ 400 µg/mL) | 70.7 (≈ 200 µg/mL) |  |  |  |  |  | 
O=C(Nc1ccc(Cl)c(Cl)c1)c1cc(Br)ccc1O | 1.4 (≈ 0.505 µg/mL) | 7 (≈ 2.53 µg/mL) | 1.4 | 4.1 | 1 | 2.9 |  | 
